Reference: ChEMBL document CHEMBL1125756, “Synthesis and antiarrhythmic activity of alpha-[(diarylmethoxy)methyl]-1-piperidineethanols” (1991)

Assays:
Canis familiaris [1] = assay: […] 20 min after a dose of 5 mg/kg given intravenously over a 5-min period in normal dogs.; assay type: functional, Canis lupus familiaris; settings: route intravenous
Canis familiaris [2] = assay: […] at the end of the dose.(5 mg/kg was given intravenously over a 5-min period in normal dogs.); assay type: functional, Canis lupus familiaris
Canis familiaris [3] = assay: Degree of tachycardia in conscious normal dogs; 160-199; assay type: functional, Canis lupus familiaris
Method in brief: (§1)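 Conscious normal dogs, trained to sit quietly while sling restrained, were given 5 mg/kg iv as an infusion over 5 min in isotonic saline. Heart rate came from continuous limb lead II ECG during a control period, at end of dose, and at 20 min and 1 h. Degree bands were ≥200, 160–199, and <160 beats/min after a rise of ≥20. Duration bands were >2 h, 0.5–2 h and <0.5 h. Two dogs were used.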

Canis familiaris [4] = assay: Percent of normal beats 1 hr after 5 mg/kg given over 5 min by i.v. infusion.; assay type: functional, Canis lupus familiaris; settings: route intravenous
Method in brief: (§2)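 Coronary-artery-ligated dogs with ventricular arrhythmias received 5 mg/kg iv in 10–20 mL isotonic saline, infused over 5 min. Limb lead II ECG was monitored continuously for up to 6 h or until activity ended. Percent normal sinus beats was scored at control, end of dose, 20 min and 1 h. Results are mean ± SEM for n≥3 and mean ± SD for n=2.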

Canis familiaris [5] = assay: Percent of normal beats 20 min after 5 mg/kg given over 5 min by i.v. infusion.; assay type: functional, Canis lupus familiaris; settings: route intravenous; method in brief: as §2
Canis familiaris [6] = assay: Percent of normal beats after 5 mg/kg given over 5 min by i.v. infusion.; assay type: functional, Canis lupus familiaris; settings: route intravenous; method in brief: as §2
Canis familiaris [7] = assay: Period of tachycardiac effect in conscious normal dogs; assay type: functional, Canis lupus familiaris; method in brief: as §1
Canis familiaris [8] = assay: […] 1 h after a dose of 5 mg/kg given intravenously over a 5-min period in normal dogs.; assay type: functional, Canis lupus familiaris; settings: route intravenous
Canis familiaris [9] = assay: Activity rating following 5 mg/kg i.v. administration.; settings: route intravenous
Canis familiaris [10] = assay: Degree of tachycardia in conscious normal dogs.; assay type: functional, Canis lupus familiaris
Method in brief: (§3)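 Conscious normal dogs, trained to sit quietly while sling-restrained, received 5 mg/kg iv over 5 min, as in the ligated-dog protocol. Heart rate came from continuous limb lead II ECG at control, end of dose, 20 min and 1 h. Dogs above 140 beats/min were followed until the rate fell to 140. Degree was graded severe ≥200, moderate 160–199, slight <160 with a rise ≥20, none ≤20 change. Duration was graded long >2 h, moderate 0.5–2 h, short <0.5 h.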

Canis familiaris [11] = assay: […] 1 h after a dose of 5 mg/kg given intravenously over a 5-min period […].; assay type: functional, Canis lupus familiaris; settings: route intravenous
Method in brief: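 Dogs with coronary artery ligation and ventricular arrhythmia received 5 mg/kg iv in 10–20 mL isotonic saline, infused over 5 min. Limb lead II ECG was monitored continuously for up to 6 h. Percent normal sinus beats was scored at control, at end of dose, and at 20 min and 1 h. Values are mean ± SEM for three or more animals and mean ± SD for two.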

Canis familiaris [12] = assay: Period of tachycardiac effect in conscious normal dogs; 0.5-2; assay type: functional, Canis lupus familiaris; method in brief: as §3
Canis familiaris [13] = assay: Degree of tachycardiac effect in conscious normal dogs

SMILES | Heart rate (Canis familiaris [1]) [beats min-1] | Heart rate (Canis familiaris [2]) [beats min-1] | Rating (Canis familiaris [3]) [beats min-1] | Normal beats (Canis familiaris [4]) [%] | Normal beats (Canis familiaris [5]) [%] | Normal beats (Canis familiaris [6]) [%] | Rating (Canis familiaris [7]) [h] | Heart rate (Canis familiaris [8]) [beats min-1] | Activity rating (Canis familiaris [9]) | Rating (Canis familiaris [10]) [beats min-1] | Heart rate (Canis familiaris [11]) [beats min-1] | Rating (Canis familiaris [12]) [h] | Rating (Canis familiaris [13]) [beats min-1]
CC1CCCC(C)[N+]1(C)CC(O)COC(c1ccccc1)c1ccccc1.[Cl-] (configuration not stated) | 152 | 167 | 160 | 28 | 33 | 15 | <0.5 | 101 | 15 | – | – | – | –
Cc1ccccc1C(OCC(O)CN1CCCCC1C)c1ccccc1C.O=C(O)C(=O)O (configuration not stated) | – | – | – | 24 | 44 | 49 | – | – | 36 | – | – | – | –
CC1CCCC(C)N1CC(O)CNC(c1ccccc1)c1ccccc1.Cl.Cl (configuration not stated) | 132 | 141 | – | 30 | 47 | 92 | <0.5 | 122 | 44 | <160 | – | – | –
Cc1cccc(C)c1C(OCC(O)CN1C(C)CCCC1C)c1c(C)cccc1C (configuration not stated) | – | – | – | 54 | 76 | 49 | – | – | 47 | – | – | – | –
Cc1ccccc1C(OCC(O)CN1C(C)CCCC1C)c1ccccc1C (configuration not stated) | 113 | 153 | – | 50 | 68 | 87 | <0.5 | 142 | 51 | <160 | – | – | –
CC(OCC(O)CN1C(C)CCCC1C)c1ccccc1 (configuration not stated) | 101 | 156 | – | 11 | 16 | 62 | >2 | 144 | 13 | <160 | – | – | –
COc1ccccc1C(OCC(O)CN1C(C)CCCC1C)c1ccccc1OC (configuration not stated) | 232 | 234 | – | 33 | 62 | 100 | >2 | 232 | 57 | >200 | – | – | –
CC1CCCC(C)N1CC(O)CSC(c1ccccc1)c1ccccc1 (configuration not stated) | 148 | 185 | 160 | 42 | 49 | 95 | <0.5 | – | 51 | – | 148 | – | –
Cc1cccc(C)c1C(OCC(O)CN1C(C)CCCC1C)c1ccccc1 (configuration not stated) | – | – | – | 16 | 19 | 60 | – | – | 8 | – | – | – | –
CC1CCCC(C)N1CC(O)COC(c1ccccc1)c1ccccc1 (configuration not stated) | 171 | 172 | 160 | 53 | 67 | 88 | – | 150 | 56 | – | – | 0.5 | –
CCN(CC)CCNC(=O)c1ccc(N)cc1.Cl [PROCAINAMIDE HYDROCHLORIDE] | – | – | – | 34 | 66 | 72 | – | – | 52 | – | – | – | –
C[N+](C)(C)CC(O)COC(c1ccccc1)c1ccccc1 (configuration not stated) | 135 | 242 | – | 0 | 1 | 52 | – | 118 | 9 | >200 | – | 0.5 | –
CN(C)CC(O)COC(c1ccccc1)c1ccccc1.Cl (configuration not stated) | 115 | 121 | – | 15 | 25 | 61 | – | 110 | 19 | – | – | – | < 20
CCN(CC)CC(=O)Nc1c(C)cccc1C.Cl | – | – | – | 9 | 23 | 86 | – | – | 20 | – | – | – | –
Cc1ccccc1C(OCC(O)CN1C(C)CCCC1C)c1ccccc1 (configuration not stated) | 153 | 153 | 160 | 81 | 71 | 87 | – | 134 | 68 | – | – | 0.5 | –
CC1CCC(C)N1CC(O)COC(c1ccccc1)c1ccccc1 (configuration not stated) | 117 | 140 | – | 12 | 39 | 96 | – | 102 | 36 | <160 | – | 0.5 | –
Cc1ccccc1C(OCC(O)CN1CCCCC1)c1ccccc1C.O=C(O)C(=O)O (configuration not stated) | – | – | – | 16 | 31 | 79 | – | – | 21 | – | – | – | –
